Assay results: ChEMBL document CHEMBL1127501, “TcO(PnA.O-1-(2-nitroimidazole)) [BMS-181321], a new technetium-containing nitroimidazole complex for imaging hypoxia: synthesis, characterization, and xanthine oxidase-catalyzed reduction” (J Med Chem, 1994); call rule not given here
One block for each compound: values may come before it.

Tests used:
[1] = test system: xanthine oxidase; experiment: Half life for the nitro group loss in xanthine oxidase enzyme assay in 0.2%DMF at 0.1 mM; format: ADME
Procedure, shortened: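 Anaerobic assay in argon-purged, septum-sealed cuvette: 100 µM nitro compound, 4 mM hypoxanthine, 0.2 units/mL bovine milk xanthine oxidase, 0.1 M phosphate/EDTA pH 7.4, 0.2% DMF final. Nitro absorbance at 326 nm read every 5 min and converted to concentration. Half-life taken from plots of log[% remaining] vs time.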

[2] = test system: xanthine oxidase; experiment: (§1) Half life for the nitro group loss in xanthine oxidase enzyme assay in 5%DMF at 0.1 mM
[3] = target: Xanthine dehydrogenase/oxidase (Bos taurus, UniProt P80457); experiment: Reaction rate was evaluated for the compound with hypoxanthine as reducing substrate in 5% DMF expressed as nM/min/unit XOD
Chain of Xanthine dehydrogenase/oxidase (P80457 whole entry): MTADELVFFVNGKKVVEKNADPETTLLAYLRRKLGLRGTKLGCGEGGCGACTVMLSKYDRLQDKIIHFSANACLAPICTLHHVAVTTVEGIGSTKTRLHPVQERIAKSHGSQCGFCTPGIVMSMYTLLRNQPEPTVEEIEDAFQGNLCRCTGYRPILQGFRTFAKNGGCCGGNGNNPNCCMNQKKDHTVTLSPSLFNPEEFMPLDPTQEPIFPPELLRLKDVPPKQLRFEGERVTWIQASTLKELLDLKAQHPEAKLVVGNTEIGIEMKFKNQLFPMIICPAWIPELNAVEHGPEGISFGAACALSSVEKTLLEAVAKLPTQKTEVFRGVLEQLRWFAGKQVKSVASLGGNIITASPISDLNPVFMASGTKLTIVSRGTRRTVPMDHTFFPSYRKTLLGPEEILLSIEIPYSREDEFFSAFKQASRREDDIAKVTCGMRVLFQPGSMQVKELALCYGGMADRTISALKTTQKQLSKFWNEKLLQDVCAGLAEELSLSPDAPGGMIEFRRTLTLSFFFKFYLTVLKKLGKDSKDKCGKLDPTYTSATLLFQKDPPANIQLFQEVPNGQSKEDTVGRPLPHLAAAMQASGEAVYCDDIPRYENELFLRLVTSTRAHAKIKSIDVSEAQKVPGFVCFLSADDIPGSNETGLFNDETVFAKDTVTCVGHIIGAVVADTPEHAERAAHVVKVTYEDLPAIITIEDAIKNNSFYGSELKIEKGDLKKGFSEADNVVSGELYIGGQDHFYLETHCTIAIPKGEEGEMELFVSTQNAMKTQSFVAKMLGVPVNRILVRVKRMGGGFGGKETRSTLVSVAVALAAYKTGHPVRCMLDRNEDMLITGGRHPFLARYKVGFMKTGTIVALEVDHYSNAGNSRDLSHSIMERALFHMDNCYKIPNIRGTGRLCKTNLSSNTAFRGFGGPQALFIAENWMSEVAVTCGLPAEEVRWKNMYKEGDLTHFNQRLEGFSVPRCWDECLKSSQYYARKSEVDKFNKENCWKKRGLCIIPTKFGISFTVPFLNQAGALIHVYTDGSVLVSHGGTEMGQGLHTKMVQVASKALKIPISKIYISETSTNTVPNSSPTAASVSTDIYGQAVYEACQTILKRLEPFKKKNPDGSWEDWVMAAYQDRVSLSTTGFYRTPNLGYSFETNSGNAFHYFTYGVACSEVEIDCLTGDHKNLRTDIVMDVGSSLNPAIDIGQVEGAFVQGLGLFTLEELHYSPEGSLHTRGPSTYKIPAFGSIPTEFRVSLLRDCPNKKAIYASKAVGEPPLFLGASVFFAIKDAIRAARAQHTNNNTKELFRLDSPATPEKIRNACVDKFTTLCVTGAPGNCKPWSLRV

[4] = Half life for the nitro group loss in xanthine oxidase enzyme assay in 5 %DMF at 0.1 mM; No rection seen; format: ADME; settings: 100 µM
[5] = Half life for the nitro group loss in xanthime oxidase enzyme assay in 5%DMF with no enzyme control at 0.1 mM; No reaction seen; format: ADME; settings: 100 µM
[6] = Half life for the nitro group loss in xanthime oxidase enzyme assay in 5%DMF with no hypoxanthine control at 0.1 mM; No reaction seen; format: ADME; settings: 100 µM
[7] = as §1; format: ADME; settings: 100 µM
Procedure, shortened: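 Nitro compound at 100 µM with 4 mM hypoxanthine and 0.2 units/mL cow milk xanthine oxidase, in 0.1 M phosphate/EDTA pH 7.4 containing 5% DMF. Solutions were argon-deoxygenated before the enzyme was injected by gas-tight syringe. Loss of the 326 nm nitroimidazole absorbance was followed by UV/vis, and the half-life derived from the time course.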

half-life at 100 µM [1]: > 20 h
Compound: Cc1ncc([N+](=O)[O-])n1CCO [METRONIDAZOLE]

half-life at 100 µM [2]: 1 h
Rate [3]: 3.7 nM min-1 (unit XOD)-1
Compound: COCC(O)Cn1ccnc1[N+](=O)[O-] (stereo not drawn) [MISONIDAZOLE]

T1/2 [4]: Not Active
Compound: TCO(PNAO)

T1/2 [5]: Not Active
Rate [3]: 1.5 nM min-1 (unit XOD)-1
T1/2 [6]: Not Active
T1/2 [7]: 2 h
Compound: TcO(PnA.O-1-(2-nitroimidazole))
